# Reference: ChEMBL document CHEMBL5512639, “Insights from structure-activity relationships and the binding mode of peptidic α-ketoamide inhibitors of the malaria drug target subtilisin-like SUB1” (Eur J Med Chem, 2024)
# Active and inactive are the calls of the source. No cut-off for these calls is given here. Numbered stars: 1 amine (or outer) side, 2 acyl side, 3 side chain; on linkers, the order of the positions; unused ones are H or OH. Square brackets hold non-standard residues; d marks the D form. Peptide text beside a SMILES is read from it. * marks the point of attachment. Asp(3,3-Me2) = CC(C)(C(=O)O)[C@H](N)C(=O)O; X3 = NC(=O)CC[C@H](N[*:1])C(=O)C(=O)[*:2]; Gly(cPent) = N[C@H](C(=O)O)C1CCCC1; X1 = C[C@H](N[*:1])C(=O)C(=O)[*:2]; Pentanoyl(4-Me) = CC(C)CCC(=O)*; Cha = N[C@@H](CC1CCCCC1)C(=O)O; Chg = N[C@H](C(=O)O)C1CCCCC1; OAll = C=CCO*
# Experiments:
# [1] = test system: Plasmodium falciparum; assay: Antiparasitic activity against Plasmodium falciparum infected in human Erythrocyte assessed as inhibition of merozoite egress from human Erythrocyte measured for 8 hrs by flow cytometry analysis; format: functional, organism-based
# Method in brief: (§1)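 P. falciparum cultured in human RBCs, RPMI 1640 with 25 mM HEPES, 2.5% Albumax II, 100 μM hypoxanthine, 37 °C, 5% O2/5% CO2. Sorbitol-synchronized, plasmion-enriched late schizonts at 2% hematocrit, 1% parasitemia exposed to compound for 8 h. Fixed in glutaraldehyde, permeabilized, RNase-treated, stained with YOYO-1. Ring parasitemia by flow cytometry (100,000 events) vs DMSO. Triplicate; IC50 from 16 concentrations, 180 to 0.8 μM.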
# [2] = Inhibition of full length recombinant Plasmodium vivax SUB1 expressed in Drosophila S2 cells using Dabsyl-KLVGADDV-SLA-EDANS as substrate measured every 2 mins for 1 hr by FRET assay
# [3] = test system: Plasmodium falciparum; assay: Antiparasitic activity against Plasmodium falciparum infected in human Erythrocyte assessed as inhibition of merozoite egress from human Erythrocyte at 100 uM measured for 8 hrs by flow cytometry analysis relative to control; format: functional; method in brief: as §1
# [4] = Metabolic stability in human serum measured after 24 hrs by LC-MS analysis; format: ADME, cell-free; conditions: read-out: Stability
# Method in brief: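 Pooled human serum prewarmed 20 min at 37 °C; peptide added to 0.6 mM final. Aliquots taken over 0-24 h and proteins precipitated with MeCN/H2O/formic acid. Supernatant lyophilized and analysed by LC-SWATH-MS. Intact peak area expressed as % of the 0 h value. Two independent experiments in duplicate, mean ± SEM.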
# [5] = biological target: T1, Subtilisin-like protease 1 (Plasmodium falciparum, UniProt O61142); assay: Inhibition of full length recombinant Plasmodium falciparum SUB1 using Dabsyl-KLVSADNIDIS-EDANS as substrate measured every 2 mins for 1 hr by FRET assay
# T1 sequence (O61142 whole entry): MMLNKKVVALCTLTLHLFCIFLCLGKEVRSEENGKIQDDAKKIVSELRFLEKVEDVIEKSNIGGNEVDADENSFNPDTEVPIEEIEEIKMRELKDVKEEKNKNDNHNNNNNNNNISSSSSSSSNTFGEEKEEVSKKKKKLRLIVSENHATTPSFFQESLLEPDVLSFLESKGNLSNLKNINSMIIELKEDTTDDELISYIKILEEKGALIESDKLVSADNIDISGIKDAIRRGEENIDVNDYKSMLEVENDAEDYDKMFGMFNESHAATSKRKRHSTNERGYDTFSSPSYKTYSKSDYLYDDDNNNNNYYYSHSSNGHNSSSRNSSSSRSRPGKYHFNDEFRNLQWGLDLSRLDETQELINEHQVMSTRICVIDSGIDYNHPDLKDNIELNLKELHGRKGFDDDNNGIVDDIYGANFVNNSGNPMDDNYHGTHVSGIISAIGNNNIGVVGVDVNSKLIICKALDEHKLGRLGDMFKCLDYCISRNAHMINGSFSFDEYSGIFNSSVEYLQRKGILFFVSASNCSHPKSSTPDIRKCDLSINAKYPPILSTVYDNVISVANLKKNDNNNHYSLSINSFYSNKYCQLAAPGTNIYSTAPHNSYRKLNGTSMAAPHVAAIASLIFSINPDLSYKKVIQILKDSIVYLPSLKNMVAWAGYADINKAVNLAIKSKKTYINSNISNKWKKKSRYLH
# [6] = test system: Subtilisin-like protease 1 (Plasmodium vivax); assay: Binding affinity to Plasmodium vivax SUB1 using Dabsyl-KLVGADDV-SLA-EDANS as substrate using catalytic domain assessed as bound half life by jump dilution assay
# [7] = test system: Subtilisin-like protease 1 (Plasmodium vivax); assay: Binding affinity to Plasmodium vivax SUB1 using Dabsyl-KLVGADDV-SLA-EDANS as substrate using catalytic domain assessed as dissociation constant (Koff) by jump dilution assay
# [8] = Selectivity ratio of IC50 for inhibition of full length recombinant Plasmodium vivax SUB1 expressed in Drosophila S2 cells using Dabsyl-KLVGADDV-SLA-EDANS as substrate to IC50 for inhibition of full length recombinant Plasmodium falciparum SUB1 using Dabsyl-KLVSADNIDIS-EDANS as substrate
# [9] = test system: Subtilisin-like protease 1 (Plasmodium vivax); assay: Binding affinity to Plasmodium vivax SUB1 catalytic domain assessed as thermal stabilization by measuring change in melting temperature by differential scanning fluorimetry
# [10] = test system: Plasmodium falciparum; assay: Antiparasitic activity against Plasmodium falciparum infected in human Erythrocyte assessed as inhibition of merozoite egress from human Erythrocyte at 25 uM measured for 8 hrs by flow cytometry analysis relative to control; format: functional; method in brief: as §1
# [11] = biological target: T1, Subtilisin-like protease 1; assay: Inhibition of Plasmodium falciparum SUB1 assessed as inhibition constant
SMILES,IC50 [2],inhibition at 100 µM [3],IC50 [5],Ratio IC50 [8],other results
C[C@@H](NC[C@@H](O)[C@H](Cc1ccccc1)NC(=O)c1ccc(C(=O)N2CCN(C)CC2)cc1)c1ccccc1,–,–,–,–,IC50 [1]: 0.0011 µM
C=CCOC(=O)CC[C@H](NC(=O)[C@H](CC(=O)O)NC(=O)C(=O)[C@H](C)NC(=O)[C@H](C)NC(=O)[C@@H](NC(=O)[C@@H](NC(C)=O)[C@@H](C)CC)[C@@H](C)O)C(N)=O (Ac-ITA[X1]DE(OAll)-NH2),0.18 µM,13%,1.95 µM,9,remaining at 24 h [4]: ~95%; T1/2 [6]: 10 min; K [7]: 0.074 min⁻¹
C=CCOC(=O)CC[C@H](NC(=O)[C@H](CC(=O)O)NC(=O)C(=O)[C@H](C)NC(=O)[C@H](C)NC(=O)[C@@H](NC(=O)[C@H](CC1CCCCC1)NC(C)=O)[C@@H](C)O)C(N)=O (Ac-[Cha]TA[X1]DE(OAll)-NH2),4.08 µM,–,34.9 µM,9,inhibition [3]: inactive; ΔTm [9]: 6.8 °C
C=CCOC(=O)CC[C@H](NC(=O)[C@H](CC(=O)O)NC(=O)C(=O)[C@H](C)NC(=O)[C@H](C)NC(=O)[C@@H](NC(=O)[C@@H](NC(C)=O)C1CCCCC1)[C@@H](C)O)C(N)=O (Ac-[Chg]TA[X1]DE(OAll)-NH2),0.2 µM,13%,1.95 µM,9,–
CC(=O)N[C@H](C(=O)N[C@H](C(=O)N[C@@H](C)C(=O)N[C@@H](C)C(=O)C(=O)N[C@@H](CC(=O)O)C(N)=O)[C@@H](C)O)C1CCCC1 (Ac-[Gly(cPent)]TA[X1]D-NH2),0.1 µM,32%,0.55 µM,–,T1/2 [6]: 20 min; K [7]: 0.034 min⁻¹
CC[C@H](C)[C@H](NC(=O)[C@H](CC(=O)O)NC(=O)C(=O)[C@H](C)NC(=O)[C@H](C)NC(=O)[C@@H](NC(=O)[C@@H](NC(C)=O)C1CCCC1)[C@@H](C)O)C(N)=O (Ac-[Gly(cPent)]TA[X1]DI-NH2),0.014 µM,99.8%,0.017 µM,–,inhibition at 25 µM [10]: 25%
C=CCOC(=O)CC[C@H](NC(=O)[C@H](CO)NC(=O)C(=O)[C@H](C)NC(=O)[C@H](C)NC(=O)[C@@H](NC(=O)[C@@H](NC(C)=O)C1CCCC1)[C@@H](C)O)C(N)=O (Ac-[Gly(cPent)]TA[X1]SE(OAll)-NH2),10.9 µM,11%,32.2 µM,–,–
"C=CCOC(=O)CC[C@H](NC(=O)[C@@H](NC(=O)C(=O)[C@H](C)NC(=O)[C@H](C)NC(=O)[C@@H](NC(=O)[C@@H](NC(C)=O)C1CCCC1)[C@@H](C)O)C(C)(C)C(=O)O)C(N)=O (Ac-[Gly(cPent)]TA[X1][Asp(3,3-Me2)]E(OAll)-NH2)",0.18 µM,3%,1.03 µM,–,–
C=CCOC(=O)CC[C@H](NC(=O)[C@H](CC(=O)O)NC(=O)C(=O)[C@H](C)NC(=O)[C@H](C)NC(=O)[C@H](Cc1ccc(O)cc1)NC(=O)[C@@H](NC(C)=O)C1CCCC1)C(N)=O (Ac-[Gly(cPent)]YA[X1]DE(OAll)-NH2),0.025 µM,44%,0.15 µM,–,–
C=CCOC(=O)CC[C@H](NC(=O)[C@H](CC(=O)O)NC(=O)C(=O)[C@H](C)NC(=O)[C@H](C)NC(=O)[C@@H](NC(=O)[C@@H](NC(C)=O)C1CCCC1)C1CCCC1)C(N)=O (Ac-[Gly(cPent)][Gly(cPent)]A[X1]DE(OAll)-NH2),0.08 µM,46%,0.1 µM,1.25,inhibition at 25 µM [10]: 6%
CC[C@H](C)[C@H](NC(=O)[C@H](CCCCN)NC(=O)CCC(C)C)C(=O)N[C@H](C(=O)N[C@@H](C)C(=O)N[C@@H](CCC(N)=O)C(=O)C(=O)N[C@@H](CC(=O)O)C(=O)N[C@@H](CC(=O)O)C(=O)N[C@@H](CCC(N)=O)C(=O)N[C@@H](CCC(N)=O)C(N)=O)[C@@H](C)O ({Pentanoyl(4-Me)}-KITA[X3]DDQQ-NH2),–,–,–,–,Ki [11]: 10 µM
